Reference: PMC3886125 (Molecular nutrition & food research, 2012)
Marks after values point to notes of the source that are not given here.

Key:
[1] = Xanthones in tumor tissue; assay type: in vivo, Balb/c nu/nu mice; settings: for Tumor at 2 weeks, Free / Tumor at 4 weeks, Free / Tumor at 2 weeks, Conjugates / Tumor at 4 weeks, Conjugates: tumor tissue, diet 901 mg/kg xanthones; for Tumor at 2 weeks, Free / Tumor at 2 weeks, Conjugates: 2 weeks after injection of HT-29 cells; for Tumor at 4 weeks, Free / Tumor at 4 weeks, Conjugates: 4 weeks after injection of HT-29 cells; for Tumor at 2 weeks, Conjugates / Tumor at 4 weeks, Conjugates: nd = not detected; for Share of total xanthones in tumors: tentatively identified
[2] = Xanthones in serum; assay type: in vivo, Balb/c nu/nu mice; settings: for Identified in serum by HPLC-MS: mice fed diet with α-MG, not detected by HPLC-DAD
[3] = system: BcL-2; assay: BcL-2 in tumor tissue homogenates by ELISA; assay type: in vivo, Balb/c nu/nu mice; settings: mice fed diet with α-MG; 4 weeks after injection of cells; control diet 17.2 ±0.8
[4] = human subjects after mangosteen juice blend containing 94 mg/mL α-MG; cited from earlier work
[5] = rats, gastric administration of 20 mg/kg in water containing 2% ethanol plus 2% Tween-80; cited from earlier work
[6] = system: β-catenin; assay: β-catenin in tumor tissue homogenates by ELISA; assay type: in vivo, Balb/c nu/nu mice; settings: mice fed diet with α-MG; 4 weeks after injection of cells; control diet 19.1 ± 1.9
[7] = Food intake and body weight of mice fed diet with α-MG; assay type: in vivo, Balb/c nu/nu mice; settings: 845 mg/kg α-MG (901 mg total xanthones/kg) in the diet
Procedure, shortened: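 Female athymic Balb/c nu/nu mice arrived at 4 weeks of age and were acclimated 4 days on AIN-93G diet. They were randomized (n = 24/group) to γ-irradiated AIN-93G without or with a nominal 900 mg/kg test compound, given ad libitum; actual diet content was determined by extraction. Food intake, appearance/behaviour and body weight were checked after 3 and 7 days. Groups were compared by one-way ANOVA with Dunnett's post-test.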

[8] = system: β-catenin; assay: β-catenin content in HT-29 cells by ELISA; assay type: cell-based, human; settings: 24 h
Procedure, shortened: (§1)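 HT-29 cells were seeded at 2 × 10⁵ cells/well in 6-well dishes. At 70% confluence, monolayers got basal McCoy's medium without or with test compound (6 and 12 µmol/L) for 24 h at 37°C. Cells were washed twice with ice-cold PBS and pelleted (800 × g, 4°C, 10 min), then lysed in ice-cold lysis buffer. Protein was measured with a commercial ELISA kit. Data are means ± SD versus control, compared by Welch's unpaired t-test.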

[9] = system: HT-29 cells; assay: HT-29 colon cell xenograft growth in mice fed diet with α-MG; assay type: in vivo, Balb/c nu/nu mice; settings: diet 900 mg α-MG/kg
[10] = system: BcL-2; assay: BcL-2 content in HT-29 cells by ELISA; assay type: cell-based, human; settings: 24 h
Procedure, shortened: as §1

[11] = Xanthones in liver; assay type: in vivo, Balb/c nu/nu mice; settings: control- and tumor-bearing mice; tentatively identified
[12] = 6 µmol/L, preconfluent HT-29 cells
[13] = 2 weeks after injection of HT-29 cells
[14] = 4 weeks after injection of HT-29 cells

COc1c(O)cc2oc3cc4c(c(O)c3c(=O)c2c1CC=C(C)C)C=CC(C)(C)O4 [9-Hydroxycalabaxanthone]
Tumor at 2 weeks, Free [1]: 0.22 ± 0.09 ^a) µg/g | Tumor at 4 weeks, Free [1]: 0.32 ± 0.11 ^a) µg/g | Identified in serum by HPLC-MS [2]: Low concentrations

COc1c(O)cc2oc3cc(O)c(CC=C(C)C)c(O)c3c(=O)c2c1CC=C(C)C [α-MG, α-mangostin]
BcL-2 concentration in tumors [3]: 3.9 ± 0.5 pg/mg protein | Cmax of free α-MG in plasma [4]: 3.1 µM | Absorption [5]: extremely low | β-catenin concentration in tumors [6]: 11.2 ± 0.7 pg/mg protein | Share of tumor α-MG that is conjugated ([1]; 2 weeks postinjection): 60% | Free and conjugated α-MG concentration in tumor tissue ([1]; 4 weeks postinjection): 3.6 ± 0.1 | Share of tumor α-MG that is conjugated ([1]; 4 weeks postinjection): 52% | Tumor at 2 weeks, Free [1]: 0.51 ± 0.02 ^b) µg/g | Tumor at 2 weeks, Conjugates [1]: 0.76 ± 0.03 ^c) µg/g | Tumor at 4 weeks, Free [1]: 1.71 ± 0.06 ^a) µg/g | Tumor at 4 weeks, Conjugates [1]: 1.87 ± 0.06 ^a) µg/g | Body weight [7]: not significantly altered | Food intake [7]: not significantly altered | Decrease of β-catenin vs vehicle only [8, 12]: 24 ± 2% | Cellular content of β-catenin less than control cultures ([8]; 12 µmol/L, HT-29 cells): 39 ± 3% | Tumor mass less than control diet [9, 13]: 27% | Tumor volume less than in mice fed the diet without α-MG [9, 13]: 41% | Tumor mass less than control diet [9, 14]: 41% | Tumor volume less than in mice fed the diet without α-MG [9, 14]: 36% | Decrease of BcL-2 vs vehicle only [10, 12]: 27 ± 3% | Cellular content of BcL-2 less than control cultures ([10]; 12 µmol/L, HT-29 cells): 44 ± 4% | Concentration of conjugated α-MG in serum ([2]; mice with tumors for 2 weeks): 1000 ± 100 ng/mL | α-MG in serum, without enzyme treatment (free) ([2]; nontumor-bearing and tumor-bearing mice fed diet with α-MG for 5 weeks): 15 ± 1 ng/mL | Concentration of total α-MG in serum ([2]; nontumor-bearing mice, 4 weeks, glucuronidase/sulfatase treated): 1900 ± 300 ng/mL

COc1cc2oc3cc(O)c(OC)c(CC=C(C)C)c3c(=O)c2c(O)c1CC=C(C)C [β-MG, β-mangostin]
Share of the total xanthones in the liver [11]: approx. 85% | Share of total xanthones in tumors ([1]; 2 weeks after injection): 41% | Phase II conjugates as share of tumor β-MG ([1]; 4 weeks): 40% | Share of total xanthones in tumors ([1]; 4 weeks after injection): 45% | Tumor at 2 weeks, Free [1]: 1.54 ± 0.16 ^b) µg/g | Tumor at 2 weeks, Conjugates [1]: not detected | Tumor at 4 weeks, Free [1]: 2.68 ± 0.17 ^a) µg/g | Tumor at 4 weeks, Conjugates [1]: 1.83 ± 0.17 ^b) µg/g | Identified in serum by HPLC-MS [2]: Low concentrations
